# Screens from PubChem.
# PKA-R1A act: activators of PKA-R1A holoenzyme, primary screen, biochemical, fluorescence polarization, Cy5-IP20, bovine R1A, mouse PKAc. activation, % at 11.4 µM. 340,000 compounds, 0.083% hits. cAMP-dependent protein kinase type I-alpha regulatory subunit (Bos taurus) + …. PKA-R1A dissociation; scaled: DMSO 0%, 113 µM cGMP 100%;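 active = percent activation above the mean of all tested compounds plus 3 SD, cut at about 19% in these data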;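 also: higher means more PKAc released from R1A so a rise in polarization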
# PG9 binder: binders of HIV-1 gp120 antibody PG9, primary screen, biochemical, TR-FRET; TR-FRET gp120-PG9 antibody binding; inhibition, % at 6.7 µM; 360,000 compounds, 0.43% hits; AID 624416, 2012; in the data active = inhibition above about 8.5%
# PKA-R2B activ: activators of PKA-R2B holoenzyme, primary screen, biochemical, fluorescence polarization, Cy5-IP20, human | cAMP-dependent protein kinase catalytic subunit beta (Homo sapiens) + cAMP-dependent … | PKA-R2B holoenzyme dissociation; R2B truncated from residue 108, S112A mutant; 0% DMSO only, 100% 113 µM cGMP | activation, % at 11.4 µM | 340,000 compounds, 0.079% hits;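 active = activation above a cutoff set at the mean over all compounds plus 3 SD, cut at about 18% in these data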;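 also: higher means more holoenzyme dissociation and a rise in polarization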
# NR2E3 ag-1: inhibitors of NR2E3-RetCOR corepressor binding, primary screen, NR2E3 agonist project, biochemical, TR-FRET, GST-NR2E3, biotin-RetCOR; Photoreceptor-specific nuclear receptor (Homo sapiens), Q9Y5X4; 1536-well; inhibition of corepressor binding, % at 4.78 µM; 320,000 compounds, 0.12% hits;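 active = percent inhibition above the cutoff of mean plus 3 SD of all tested compounds, set per screening campaign, cut at about 20% in these data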;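 also: 0% = DMSO wells and 100% = biotin wells as full block of FRET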
# Target sequence (Q9Y5X4 whole entry, looked up): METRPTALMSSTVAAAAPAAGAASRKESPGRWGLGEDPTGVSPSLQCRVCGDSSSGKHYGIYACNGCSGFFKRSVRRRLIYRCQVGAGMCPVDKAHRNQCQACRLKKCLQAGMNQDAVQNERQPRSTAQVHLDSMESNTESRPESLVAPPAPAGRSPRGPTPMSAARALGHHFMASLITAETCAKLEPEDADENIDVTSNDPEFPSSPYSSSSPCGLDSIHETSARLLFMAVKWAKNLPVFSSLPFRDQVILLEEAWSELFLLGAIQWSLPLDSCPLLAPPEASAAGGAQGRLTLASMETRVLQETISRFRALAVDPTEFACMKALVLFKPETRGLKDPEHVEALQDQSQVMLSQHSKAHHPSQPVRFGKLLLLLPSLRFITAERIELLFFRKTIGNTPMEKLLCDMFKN
#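 Test system: GST-NR2E3 and biotin-RetCOR proteins | Quantity: 1.35 nM GST-tagged NR2E3 final | Medium: Tris pH 7.5 | Also added: 7 nM biotin-RetCOR | Dosing: Compound at 4.8 µM, single dose | Timing: 5 h at 4 °C | Detection: Time-resolved FRET | Read-out basis: Percent inhibition | Benchmarks: Biotin wells as high control, 0.6% DMSO wells as low control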
# NR2E3 ag-2: NR2E3 agonists in two-hybrid cells, primary screen, cell-based, luminescence, CHO-S, Gal4-NCOR/VP16-NR2E3; AID 602229, 2012; 360,000 compounds, 0.35% hits; inhibition of corepressor binding, % at 3.98 µM; luciferase;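 active = inhibition above the mean of all tested compounds plus 3 SD, cut at about 70% in these data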;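 also: 0% = DMSO with NR2E3 transfected cells and 100% = cells lacking NR2E3 construct; higher means lower luciferase signal from less NR2E3 corepressor binding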
# NR1D1 modulator: modulators of Rev-erb alpha DNA binding, primary screen, biochemical, FITC-DNA, fluorescence polarization, uHTS. activity, % at 10 µM. Rev-erbα–FITC-DNA binding, 90 min. 370,000 compounds, 0.79% hits;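 active = activity above about 14%, limit read from the data; passing the limit was not always enough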;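 also: 0% = DMSO wells with 35 nM protein and 100% = DMSO wells with 750 nM protein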
# R2B FP artifact: fluorescence polarization artefacts, biochemical, artefact control for PKA-R2B activator project | 270 compounds, 6% hits | activation, % at 11.4 µM | FP artifact counterscreen | shares compounds with PKA-R2B activ | AID 504796, 2011; in the data active = activation above about 20%;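 also: Cy5 labelled IP20 peptide probe with compound but no PKA protein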
# PKA-R2B act conf: activators of PKA-R2B holoenzyme, confirmation, biochemical, fluorescence polarization, human. 270 compounds, 9% hits. activation, % at 11.4 µM. PKA-R2B complex, activation. AID 504797, 2011. shares compounds with PKA-R2B activ; in the data active = activation above about 19%
# * marks the source's active call; other numbers are inactive results; / = no result given. An excerpt weighted towards active compounds, which were near 1.6% of everything screened.
SMILES,PKA-R1A act,PG9 binder,PKA-R2B activ,NR2E3 ag-1,NR2E3 ag-2,NR1D1 modulator,R2B FP artifact,PKA-R2B act conf
O=C1NCCCN1C1OC(CO)C(O)C1O (configuration not stated),11,3,22*,/,-1,0,6,6
N#C/C(=C\c1ccc(O)cc1)C(=O)N1CCCC1,-2,-1,-3,0,6,-5,/,/
CCCC(c1nnnn1CC(=O)OCC)N(Cc1cc2c(C)cc(C)cc2[nH]c1=O)C1CCCC1 (configuration not stated),7,-3,19*,-1,-16,-2,4,-1
Cc1cccc(C(=O)OCC(=O)N2CCCCCC2)c1C,-12,-1,-8,/,-118,4,/,/
CC1=CC2=NC(=O)CC(C)(C(=O)N(CC(=O)NC(C)(C)C)C3CCCC3)N2C=C1 (configuration not stated),-4,2,22*,2,14,1,-1,-1
CC(=O)O[C@]1(C(C)=O)CCC2C3C[C@H](C)C4=CC(=O)CC[C@]4(C)C3CC[C@@]21C (some centres not stated),/,/,/,/,/,2,/,/
COc1ccc(/C=N\NC(=O)c2ccc([N+](=O)[O-])cc2)cc1COc1c(F)c(F)cc(F)c1F,2,2,4,/,-14,-9,/,/
O=C(CN1C(=O)c2cccc3cccc1c23)N1CCN(c2ccccc2)CC1,-9,1,4,2,-11,17,/,/
O=C(Nc1ccc(Cl)cn1)c1cccc(S(=O)(=O)N2CCCCCC2)c1,4,-2,20*,/,-20,3,2,-2
CCNC(=S)NNc1nc(N2CCOCC2)nc(N2CCOCC2)n1,-10,-2,19*,-1,-35,-2,1,1
CCOC(=O)CNC(=O)CSc1nc(-c2ccc(OC)cc2)ns1,-5,1,-2,-1,6,-3,/,/
Cc1ccc(C(C)C)c(O)c1C(=O)O,-4,-2,19*,/,-27,3,5,2
CC(=O)N1CCN(C(=O)c2cccc(S(=O)(=O)N3CCN(c4ccc(F)cc4)CC3)c2)CC1,-3,0,1,-1,-2,-2,/,/
COC(=O)[C@H](CC(C)C)N1Cc2nnn(Cc3ccccc3)c2-c2ccccc2S1(=O)=O,/,/,/,/,/,3,/,/
Cc1nn(CC(=O)OCC(=O)Nc2ccccc2[N+](=O)[O-])c(C)c1[N+](=O)[O-],4,-3,19*,6,-19,0,-1,3
CC1(C)CC(=O)c2cnc(N3CCc4ccccc43)nc2C1,-10,1,-8,0,-52,-1,/,/
COc1ccc(CC(=O)OCC(=O)NC2CCCCC2)cc1OC,-5,2,18*,/,-25,-3,1,-2
C=CCn1c(SCc2cc(C(C)=O)ccc2OCC)nc2ccccc2c1=O,6,-2,19*,-2,-38,8,0,-1
Cc1ccc(N2C(=O)C3ON(c4ccccc4)C(c4ccncc4)C3C2=O)cc1 (configuration not stated),3,1,20*,-2,-26,-1,2,3
CCOC(=O)C1=C(c2ccccc2)NC(SCC(=O)Nc2ccccc2C)=C(C#N)C1c1ccco1 (configuration not stated),2,0,19*,-1,-28,6,4,1
CC(=O)c1ccc(OCC(=O)Nc2nnc(C3CC3)s2)cc1,0,2,20*,/,3,-5,5,2
CC1=NN(c2nc(-c3ccc(Cl)cc3)cs2)C(=O)C1,6,-1,20*,-3,-15,-11,0,4
CCOC(=O)[C@@]12CCCC=C1N(CCc1ccc(Cl)cc1)C(=O)[C@H]2CC(=O)NCc1cccc2ccccc12,/,/,/,/,/,2,/,/
N#Cc1ccc(-c2nc3ccc(Br)cn3c2Cc2cccc(Cl)c2)cc1,/,2,/,/,-42,7,/,/
CCOC(=O)c1nn(-c2ccc(C)cc2)c(=O)cc1OCC(=O)Nc1cc(C)ccc1OC,0,-1,6,2,8,2,/,/
SMILES,PKA-R1A act,PG9 binder,PKA-R2B activ,NR2E3 ag-1,NR2E3 ag-2,NR1D1 modulator,R2B FP artifact,PKA-R2B act conf
COC(=O)CC#C[C@H](C)[C@@H](NS(=O)(=O)c1ccc([N+](=O)[O-])cc1)C(C)(C)C,/,1,/,/,/,6,/,/
COc1cccc(Nc2nc(NCCO)nc(N3CCCC3)n2)c1,7,1,22*,-3,13,2,-1,1
CC(=O)c1ccc(NCCCN2CCC(C(O)(c3ccccc3)c3ccccc3)CC2)cc1,/,/,/,/,/,4,/,/
Cc1cc(C)c(OCCn2ccnc2)c(C)c1,-8,1,18*,/,-29,5,8,7
N#Cc1cc2c(nc1SCC(=O)O)CCCCC2,2,-1,0,4,-5,-3,/,/
CCn1c(=O)c(C(=O)NNS(=O)(=O)c2ccc(Cl)cc2)c(O)c2ccccc21,-2,-3,18*,0,-32,-3,-3,-2
Cc1cc(C(=O)CN2C(=O)c3ccccc3S2(=O)=O)c(C)n1CC1CCCO1 (configuration not stated),4,2,6,1,23,11,/,/
O=C1c2ccccc2C(=O)N1Cc1ccco1,-3,3,-7,-4,-4,1,/,/
c1ccc(-c2nnc(OCCN3CCOCC3)c3ccccc23)cc1,-1,-2,18*,-3,-5,3,0,-4
